Test results published in ChEMBL document CHEMBL4364254 (J Med Chem, 2019).
The source made the active and inactive calls. The rule behind the calls is not given here.

Experiments:
Cytochrome P450 1A2 = Cytochrome P450 1A2 (Homo sapiens, UniProt P05177); experiment: Induction of CYP1A2 in human HepaRG cells at 10 uM measured after 24 hrs by qRT-PCR analysis relative to omeprazole; format: ADME, cell-based; details: hepatocytes
Procedure, shortened: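 Cryopreserved HepaRG cells were plated on collagen I in Williams' E medium with GlutaMAX. On day 4 they were treated with 10 μM compound in serum-free induction medium for 24 h at 37 °C; the vehicle was 1% DMSO. Positive controls were omeprazole 50 μM (CYP1A2), phenobarbital 1 mM (CYP2B6) and rifampicin 10 μM (CYP3A4). mRNA was read by TaqMan qPCR with GAPDH as reference, using ΔΔCt, and expressed as % of the positive control.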

Cytochrome P450 3A4 = Cytochrome P450 3A4 (Homo sapiens, UniProt P08684); experiment: Induction of CYP3A4 in human HepaRG cells at 10 uM measured after 24 hrs by qRT-PCR analysis relative to rifampicin; format: ADME, cell-based; details: hepatocytes
Procedure, shortened: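 Cryopreserved HepaRG cells were plated on collagen I in Williams' E medium with GlutaMAX. Positive controls were omeprazole 50 μM (CYP1A2), phenobarbital 1 mM (CYP2B6) and rifampicin 10 μM (CYP3A4). mRNA was read by TaqMan qPCR with GAPDH as reference, using ΔΔCt, and expressed as % of the positive control.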

[1] = Cmax in C57BL6 mouse plasma at 0.3 mg/kg, po measured at 2 hrs post dose by LC-MS/MS analysis; format: ADME, organism-based; design: dose 0.3 mg/kg, route oral
Procedure, shortened: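 Female C57BL6 mice, 8 weeks old, received a single oral dose of 0.3 mg/kg in 1% NMP/0.3% Tween 80 in 0.5% Na-CMC. […] Maximum observed concentrations are reported; plasma clearance and half-life come from PK analysis.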

[2] = Half life in Sprague-Dawley rat plasma at 1 mg/kg, po by LC-MS/MS analysis; format: ADME, organism-based
Mus musculus = experiment: Anti-hepatosteatosis activity in ethanol-induced C57BL/6 mouse model of hepatic steatosis assessed as reduction in hepatic lipid accumulation at 0.03 to 0.3 mg/kg, po administered once daily via gavage for last 2 weeks of study measured post-last dose by oil red O staining-based light microscopic analysis; format: functional, organism-based
Procedure, shortened: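 Female C57BL/6J mice (9 weeks old, 19–21 g) were kept on Lieber–DeCarli liquid diet, with ethanol raised from 1 to 5% (v/v) over 15 d and then held for 4 weeks, pair-fed. Dosing was 0.03, 0.1 or 0.3 mg/kg by oral gavage once daily for the last 2 weeks, in 0.5% Na-CMC/1% NMP/0.3% Tween 80. Read-outs were Oil Red O on 10 μm liver sections imaged at 10× and liver weight normalized to brain weight. n = 6–10 per group; t test versus ethanol + vehicle.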

[3] = biological target: Alpha-1A adrenergic receptor (Homo sapiens, UniProt P35348); experiment: Displacement of [3H]prazosin from recombinant human alpha 1A adrenoceptor after 60 mins by scintillation counting analysis
[4] = biological target: Beta-1 adrenergic receptor (Homo sapiens, UniProt P08588); experiment: Displacement of [3H](-)CGP12177 from recombinant human beta1 adrenergic receptor after 60 mins by scintillation counting analysis
D(1A) dopamine receptor = D(1A) dopamine receptor (Homo sapiens, UniProt P21728); experiment: Displacement of [3H]SCH23390 from recombinant human D1 receptor after 60 mins by scintillation counting analysis
D(2) dopamine receptor = D(2) dopamine receptor (Homo sapiens, UniProt P14416); experiment: Displacement of [3H]7-OH-DPAT from recombinant human D2s receptor after 60 mins by scintillation counting analysis
Histamine H1 receptor = Histamine H1 receptor (Homo sapiens, UniProt P35367); experiment: Displacement of [3H]pyrilamine from recombinant human H1 receptor after 60 mins by scintillation counting analysis
[5] = biological target: Muscarinic acetylcholine receptor M1 (Homo sapiens, UniProt P11229); experiment: Displacement of [3H]pirenzepine from recombinant human M1 receptor after 60 mins by scintillation counting analysis
[6] = biological target: Delta-type opioid receptor (Homo sapiens, UniProt P41143); experiment: Displacement of [3H]DADLE from recombinant human DOR after 60 mins by scintillation counting analysis
[7] = biological target: 5-hydroxytryptamine receptor 1A (Homo sapiens, UniProt P08908); experiment: Displacement of [3H]8-OH-DPAT from recombinant human 5HT1A after 60 mins by scintillation counting analysis
[8] = biological target: 5-hydroxytryptamine receptor 2B (Homo sapiens, UniProt P41595); experiment: Displacement of [125I](+/-)DOI from recombinant human 5HT2B receptor after 60 mins by scintillation counting analysis
[9] = biological target: Sodium-dependent noradrenaline transporter (Homo sapiens, UniProt P23975); experiment: Displacement of [3H]nisoxetine from recombinant human norepinephrine transporter after 120 mins by scintillation counting analysis
Glutamate NMDA receptor = experiment: Displacement of [3H]CGP 39653 from rat brain NMDA receptor after 60 mins by scintillation counting analysis
[10] = biological target: 5-hydroxytryptamine receptor 3A (Homo sapiens, UniProt P46098); experiment: Displacement of [3H]BRL43694 from recombinant human 5HT3 receptor after 120 mins by scintillation counting analysis
Androgen receptor = Androgen receptor (Homo sapiens, UniProt P10275); experiment: Displacement of [3H]methyltrienolone from recombinant human AR after 1440 mins by scintillation counting analysis
Glucocorticoid receptor = Glucocorticoid receptor (Homo sapiens, UniProt P04150); experiment: Displacement of [3H]dexamethasone from recombinant human GR after 360 mins by scintillation counting analysis
[11] = biological target: Prostaglandin G/H synthase 1 (Homo sapiens, UniProt P23219); experiment: Activity at human recombinant COX1 using arachidonic acid as substrate measured after 3 mins by ADHP reagent based fluorescence assay
Acetylcholinesterase = Acetylcholinesterase (Homo sapiens, UniProt P22303); experiment: Activity at human recombinant ACHE using acetylthiocholine as substrate measured after 30 mins by spectrophotometric assay
[12] = biological target: cGMP-inhibited 3',5'-cyclic phosphodiesterase 3A (Homo sapiens, UniProt Q14432); experiment: Activity at human recombinant PDE3A using [3H]cAMP as substrate measured after 15 mins by scintillation counting analysis

Sequence of Glucocorticoid receptor (P04150 whole entry): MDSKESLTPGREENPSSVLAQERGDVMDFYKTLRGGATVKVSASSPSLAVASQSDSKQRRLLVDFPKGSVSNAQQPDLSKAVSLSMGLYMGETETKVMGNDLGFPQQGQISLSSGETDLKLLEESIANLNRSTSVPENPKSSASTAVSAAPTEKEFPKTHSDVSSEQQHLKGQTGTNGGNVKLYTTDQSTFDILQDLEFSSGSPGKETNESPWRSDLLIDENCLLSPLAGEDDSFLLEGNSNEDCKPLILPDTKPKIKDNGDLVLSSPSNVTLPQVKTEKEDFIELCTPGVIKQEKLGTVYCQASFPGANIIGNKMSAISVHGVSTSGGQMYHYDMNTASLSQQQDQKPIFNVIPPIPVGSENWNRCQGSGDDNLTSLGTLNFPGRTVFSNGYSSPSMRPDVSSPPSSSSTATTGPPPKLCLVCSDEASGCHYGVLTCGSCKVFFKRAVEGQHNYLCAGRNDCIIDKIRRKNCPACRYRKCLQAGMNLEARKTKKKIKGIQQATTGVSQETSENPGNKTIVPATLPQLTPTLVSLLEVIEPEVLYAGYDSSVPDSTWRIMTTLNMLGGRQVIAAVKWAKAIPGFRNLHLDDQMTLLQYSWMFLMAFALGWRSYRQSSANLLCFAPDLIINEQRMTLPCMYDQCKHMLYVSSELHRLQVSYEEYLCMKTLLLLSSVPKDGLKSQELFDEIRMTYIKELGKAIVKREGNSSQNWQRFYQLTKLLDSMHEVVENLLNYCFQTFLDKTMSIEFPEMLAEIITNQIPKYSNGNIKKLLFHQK
Sequence of Alpha-1A adrenergic receptor (P35348 whole entry): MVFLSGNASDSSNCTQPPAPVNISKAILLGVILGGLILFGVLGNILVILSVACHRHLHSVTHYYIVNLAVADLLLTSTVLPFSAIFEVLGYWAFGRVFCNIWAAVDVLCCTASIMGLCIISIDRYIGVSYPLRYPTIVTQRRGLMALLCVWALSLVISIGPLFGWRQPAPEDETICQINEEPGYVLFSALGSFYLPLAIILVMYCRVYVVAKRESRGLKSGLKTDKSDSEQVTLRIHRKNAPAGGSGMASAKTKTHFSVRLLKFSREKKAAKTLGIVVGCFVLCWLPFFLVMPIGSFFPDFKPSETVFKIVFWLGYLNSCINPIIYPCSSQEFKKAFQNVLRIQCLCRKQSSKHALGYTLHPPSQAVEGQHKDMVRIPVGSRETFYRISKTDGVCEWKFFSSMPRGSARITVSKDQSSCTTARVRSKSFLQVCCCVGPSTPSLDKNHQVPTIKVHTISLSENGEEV
Sequence of Beta-1 adrenergic receptor (P08588 whole entry): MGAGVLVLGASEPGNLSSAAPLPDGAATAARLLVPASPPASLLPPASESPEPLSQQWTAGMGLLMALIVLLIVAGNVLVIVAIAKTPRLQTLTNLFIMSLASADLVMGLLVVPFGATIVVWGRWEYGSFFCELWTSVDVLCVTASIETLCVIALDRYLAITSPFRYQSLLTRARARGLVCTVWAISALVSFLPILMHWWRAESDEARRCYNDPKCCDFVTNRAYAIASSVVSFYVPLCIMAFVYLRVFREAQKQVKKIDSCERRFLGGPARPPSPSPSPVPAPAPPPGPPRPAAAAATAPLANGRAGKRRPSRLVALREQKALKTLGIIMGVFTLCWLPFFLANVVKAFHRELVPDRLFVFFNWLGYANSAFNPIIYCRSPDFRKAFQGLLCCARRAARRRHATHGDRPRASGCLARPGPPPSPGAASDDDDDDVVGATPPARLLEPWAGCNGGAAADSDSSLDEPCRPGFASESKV
Sequence of Sodium-dependent noradrenaline transporter (P23975 whole entry): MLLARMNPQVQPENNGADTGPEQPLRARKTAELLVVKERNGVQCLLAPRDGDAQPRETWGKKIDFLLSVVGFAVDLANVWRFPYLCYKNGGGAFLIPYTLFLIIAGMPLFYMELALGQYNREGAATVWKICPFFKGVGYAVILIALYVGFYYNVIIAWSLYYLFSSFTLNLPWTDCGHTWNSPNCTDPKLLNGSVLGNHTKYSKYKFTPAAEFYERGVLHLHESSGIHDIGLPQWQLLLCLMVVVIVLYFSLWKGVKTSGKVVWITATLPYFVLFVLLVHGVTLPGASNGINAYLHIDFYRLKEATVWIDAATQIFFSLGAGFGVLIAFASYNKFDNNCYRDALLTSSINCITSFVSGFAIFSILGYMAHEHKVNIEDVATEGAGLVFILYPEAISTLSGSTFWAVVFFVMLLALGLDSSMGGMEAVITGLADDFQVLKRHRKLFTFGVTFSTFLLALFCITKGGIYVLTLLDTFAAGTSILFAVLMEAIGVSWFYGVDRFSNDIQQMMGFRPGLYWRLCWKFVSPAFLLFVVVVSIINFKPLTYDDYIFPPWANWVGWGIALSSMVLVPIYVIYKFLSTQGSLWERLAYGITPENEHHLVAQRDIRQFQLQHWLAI
Sequence of Androgen receptor (P10275 whole entry): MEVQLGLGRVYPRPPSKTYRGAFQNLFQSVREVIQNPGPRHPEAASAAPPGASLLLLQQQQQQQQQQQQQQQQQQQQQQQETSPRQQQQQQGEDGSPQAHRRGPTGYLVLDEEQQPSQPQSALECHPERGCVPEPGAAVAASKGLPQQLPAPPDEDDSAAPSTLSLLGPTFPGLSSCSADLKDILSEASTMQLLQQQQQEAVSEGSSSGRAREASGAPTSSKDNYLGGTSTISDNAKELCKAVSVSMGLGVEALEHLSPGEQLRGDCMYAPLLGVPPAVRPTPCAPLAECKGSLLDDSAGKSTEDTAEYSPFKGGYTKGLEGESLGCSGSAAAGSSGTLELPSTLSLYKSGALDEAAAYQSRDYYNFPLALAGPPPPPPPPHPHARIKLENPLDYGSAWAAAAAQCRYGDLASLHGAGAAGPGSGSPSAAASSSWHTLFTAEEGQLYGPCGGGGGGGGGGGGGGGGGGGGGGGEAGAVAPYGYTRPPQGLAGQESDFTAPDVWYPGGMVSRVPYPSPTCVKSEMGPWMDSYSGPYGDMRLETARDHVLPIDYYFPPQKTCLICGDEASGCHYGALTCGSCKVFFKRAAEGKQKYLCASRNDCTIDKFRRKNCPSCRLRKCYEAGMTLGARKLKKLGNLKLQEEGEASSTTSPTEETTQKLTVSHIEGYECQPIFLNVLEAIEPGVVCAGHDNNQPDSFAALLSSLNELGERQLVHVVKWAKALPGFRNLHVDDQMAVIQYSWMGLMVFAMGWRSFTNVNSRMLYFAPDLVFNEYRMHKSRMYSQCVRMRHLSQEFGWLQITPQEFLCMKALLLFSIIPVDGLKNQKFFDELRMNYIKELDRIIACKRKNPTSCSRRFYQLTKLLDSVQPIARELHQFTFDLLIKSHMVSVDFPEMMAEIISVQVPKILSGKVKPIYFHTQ
Sequence of Acetylcholinesterase (P22303 whole entry): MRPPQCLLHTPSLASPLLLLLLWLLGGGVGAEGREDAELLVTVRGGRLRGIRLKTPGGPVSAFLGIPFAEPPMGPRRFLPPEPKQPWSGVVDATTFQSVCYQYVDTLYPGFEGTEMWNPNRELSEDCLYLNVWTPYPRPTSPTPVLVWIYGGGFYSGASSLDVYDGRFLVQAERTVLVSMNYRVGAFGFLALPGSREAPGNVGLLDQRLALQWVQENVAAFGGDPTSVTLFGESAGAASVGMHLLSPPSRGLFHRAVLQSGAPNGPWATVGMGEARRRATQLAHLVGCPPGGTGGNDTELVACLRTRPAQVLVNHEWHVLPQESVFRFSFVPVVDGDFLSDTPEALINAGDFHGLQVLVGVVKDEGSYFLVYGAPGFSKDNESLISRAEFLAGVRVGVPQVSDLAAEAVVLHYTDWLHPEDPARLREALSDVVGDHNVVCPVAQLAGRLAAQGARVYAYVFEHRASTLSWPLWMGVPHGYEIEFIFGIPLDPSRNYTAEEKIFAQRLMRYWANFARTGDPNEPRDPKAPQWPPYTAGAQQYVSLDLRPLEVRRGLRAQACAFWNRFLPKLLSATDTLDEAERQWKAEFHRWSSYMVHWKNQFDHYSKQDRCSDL
Sequence of 5-hydroxytryptamine receptor 1A (P08908 whole entry): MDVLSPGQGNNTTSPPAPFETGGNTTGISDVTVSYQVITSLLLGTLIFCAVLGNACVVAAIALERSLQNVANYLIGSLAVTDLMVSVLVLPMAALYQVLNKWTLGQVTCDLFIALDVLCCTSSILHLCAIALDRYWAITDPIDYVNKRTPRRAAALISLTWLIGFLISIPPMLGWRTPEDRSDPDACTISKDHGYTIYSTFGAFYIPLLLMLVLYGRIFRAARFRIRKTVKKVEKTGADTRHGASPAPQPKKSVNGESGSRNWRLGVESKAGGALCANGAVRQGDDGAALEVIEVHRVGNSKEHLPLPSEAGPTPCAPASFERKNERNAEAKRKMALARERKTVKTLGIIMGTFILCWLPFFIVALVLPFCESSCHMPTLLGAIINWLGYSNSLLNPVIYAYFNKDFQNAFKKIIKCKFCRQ
Sequence of Histamine H1 receptor (P35367 whole entry): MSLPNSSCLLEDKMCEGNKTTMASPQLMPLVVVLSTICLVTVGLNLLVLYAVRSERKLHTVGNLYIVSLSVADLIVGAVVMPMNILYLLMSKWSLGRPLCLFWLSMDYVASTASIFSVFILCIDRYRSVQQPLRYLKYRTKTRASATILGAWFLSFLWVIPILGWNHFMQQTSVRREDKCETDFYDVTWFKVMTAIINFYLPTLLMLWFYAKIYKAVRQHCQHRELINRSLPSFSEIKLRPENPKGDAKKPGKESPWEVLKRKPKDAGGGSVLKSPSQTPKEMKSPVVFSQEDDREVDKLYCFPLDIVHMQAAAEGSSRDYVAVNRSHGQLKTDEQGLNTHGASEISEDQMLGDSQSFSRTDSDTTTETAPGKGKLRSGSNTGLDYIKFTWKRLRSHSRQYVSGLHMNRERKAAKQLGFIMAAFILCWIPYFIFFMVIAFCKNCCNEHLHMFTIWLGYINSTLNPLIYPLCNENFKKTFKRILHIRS

`O=C(Nc1ccc(OC(F)F)nc1)NC1CCN(c2ncnc3c2nc(-c2ccccc2Cl)n3-c2ccc(Cl)cc2)CC1` gave an Activity (Cytochrome P450 1A2) of under 1%, an Activity (Cytochrome P450 3A4) of under 10% and a Cmax [1] of 940 ng/mL. For the same molecule, the half-life [2] was 9.9 h, the Activity (Mus musculus) was “Active” and the EC50 [3] was over 10 µM. The IC50 [3] was over 10 µM, the EC50 [4] was over 10 µM and the IC50 [4] was over 10 µM. The EC50 (D(1A) dopamine receptor) was over 10 µM, the IC50 (D(1A) dopamine receptor) was over 10 µM and the EC50 (D(2) dopamine receptor) was over 10 µM. The IC50 (D(2) dopamine receptor) was over 10 µM, the EC50 (Histamine H1 receptor) was over 10 µM and the IC50 (Histamine H1 receptor) was over 10 µM. It also gave an EC50 [5] of over 10 µM, an IC50 [5] of over 10 µM and an EC50 [6] of over 10 µM. It also gave an IC50 [6] of over 10 µM, an EC50 [7] of over 10 µM and an IC50 [7] of over 10 µM. For the same molecule, the EC50 [8] was over 10 µM, the IC50 [8] was over 10 µM and the EC50 [9] was over 10 µM. It also gave an IC50 [9] of over 10 µM, an EC50 (Glutamate NMDA receptor) of over 10 µM and an IC50 (Glutamate NMDA receptor) of over 10 µM. It also gave an EC50 [10] of over 10 µM, an IC50 [10] of over 10 µM and an EC50 (Androgen receptor) of over 10 µM. For the same molecule, the IC50 (Androgen receptor) was over 10 µM, the EC50 (Glucocorticoid receptor) was over 10 µM and the IC50 (Glucocorticoid receptor) was over 10 µM. It also gave an EC50 [11] of over 10 µM, an IC50 [11] of over 10 µM and an EC50 (Acetylcholinesterase) of over 10 µM. For the same molecule, the IC50 (Acetylcholinesterase) was over 10 µM, the EC50 [12] was over 10 µM and the IC50 [12] was over 10 µM.
